Only a selection was taken, and hits are over-represented in it overall.
IDH1 mut inh – inhibitors of IDH1 R132H reductase, primary screen, biochemical, plate reader, single point; Isocitrate dehydrogenase [NADP] cytoplasmic (Homo sapiens), O75874; 0.18% of 70,000 active; inhibition, % at 10 µM; diaphorase/resazurin fluorescence, 60 min; in the data active = inhibition above about 34%; inconclusive = no clear call, values can overlap the other calls; inactive = below about 11%;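 also: 0% = DMSO and 100% = no enzyme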
KDM4C inh – inhibitors of GASC-1 (KDM4C) histone demethylase, primary screen, biochemical, single concentration HTS | Lysine-specific demethylase 4C (Homo sapiens), Q9H3R0 | GST-KDM4C 2-372, H3K9me3 peptide, LANCE TR-FRET | inhibition, % at 12.5 µM | 0.15% of 96,000 active;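 active = mean replicate inhibition above about 25%, with at least 55% of replicates also reaching it, limit read from the data, passing the limit was not always enough; inconclusive = only one of those two conditions met; inactive = neither condition met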
Target sequence (Q9H3R0 2-372 limits assumed): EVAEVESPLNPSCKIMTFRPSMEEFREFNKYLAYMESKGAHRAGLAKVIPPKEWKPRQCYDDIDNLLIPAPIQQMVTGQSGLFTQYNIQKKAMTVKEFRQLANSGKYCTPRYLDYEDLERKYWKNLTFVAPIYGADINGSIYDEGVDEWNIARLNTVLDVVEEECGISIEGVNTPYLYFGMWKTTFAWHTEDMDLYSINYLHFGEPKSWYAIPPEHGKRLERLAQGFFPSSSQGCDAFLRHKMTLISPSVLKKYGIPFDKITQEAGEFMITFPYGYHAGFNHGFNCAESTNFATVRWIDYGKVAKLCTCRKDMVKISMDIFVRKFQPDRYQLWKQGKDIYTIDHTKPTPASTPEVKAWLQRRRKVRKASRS
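Material: GST-tagged GASC-1 (JMJD2C) catalytic fragment, aa 2-372 / Quantity: enzyme final amount 10 nM / Medium: HEPES buffer, pH 7.5, plus ascorbate / Doses: one test concentration per compound / Incubation: 30 min reaction, 60 min detection, RT / Measured by: LANCE TR-FRET / Read-out: inhibition from TR-FRET ratio decrease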
T cruzi growth-1 – T. cruzi intracellular proliferation inhibitors, primary screen, cell-based, beta-gal Tulahuen parasites, NIH3T3 host, luminescence. T. cruzi beta-gal in NIH3T3, GalScreen luminescence, 90 h. inhibition, % at 8.34 µM. 5.9% of 77,000 active;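 active = mean inhibition above about 93%, with at least 55% of replicates each passing it, limit read from the data, passing the limit was not always enough; inconclusive = only one of those two conditions holds; inactive = neither condition holds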
T cruzi growth-2 – T. cruzi intracellular proliferation inhibitors, confirmation, cell-based, NIH3T3 host, beta-gal parasite, luminescence, cherry-pick; T. cruzi beta-gal in NIH3T3, GalScreen luminescence, 90 h; 72% of 5,600 active; shares compounds with T cruzi growth-1; inhibition, % at 8.35 µM;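 active = mean replicate inhibition above about 95% and at least 55% of replicates individually reaching it, limit read from the data; inconclusive = only one of the two criteria is met; inactive = neither criterion is met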
T cruzi growth-3 – inhibitors of intracellular T. cruzi replication, confirmation, NIH3T3 host cells, beta-gal parasites, cherry-pick, set 2 | shares compounds with T cruzi growth-1 | T. cruzi beta-gal in NIH3T3, GalScreen luminescence, 90 h | inhibition, % at 2.09 µM | 21% of 5,600 active | AID 651740, 2012;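 active = mean inhibition above about 95%, with at least 55% of replicates also reaching it, limit read from the data; inconclusive = meets just one of the two conditions; inactive = meets neither condition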;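 also: plate controls were neutral control median for no effect and positive control median for full effect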
NIH3T3 tox – cytotoxicity in mouse NIH/3T3 fibroblasts, confirmation, cytotoxicity control for T. cruzi proliferation inhibitor project, cell-based, cherry-pick, single point. shares compounds with T cruzi growth-1. NIH/3T3 viability, CellTiter-Glo ATP luminescence, 90 h. cytotoxicity (signal decrease), % at 8.35 µM. 14% of 5,600 active. AID 651742, 2012;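 active = mean signal decrease across replicates above about 35% based on untreated-well scatter, with enough replicates individually passing, limit read from the data; inconclusive = no rule stated though some were filed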;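 also: 0% = median of neutral control wells and 100% = median of positive control wells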
3T3 cytotox 2 – NIH/3T3 fibroblast cytotoxicity, confirmation, cytotoxicity control, cell-based, cherry-pick, single point, set 2 | shares compounds with T cruzi growth-1 | NIH/3T3 viability, CellTiter-Glo ATP luminescence, 90 h | inhibition, % at 24.9 µM | 56% of 5,600 active | AID 651744, 2012;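 active = mean loss of cell viability signal at or above a set limit, and enough replicates individually reaching it; inconclusive = meets only the mean limit or only the replicate share; inactive = meets neither condition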;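 also: 0% = median of neutral control wells and 100% = median of positive control wells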
* = called active by the depositor; ? = inconclusive; · = no result given.

SMILES	IDH1 mut inh	KDM4C inh	T cruzi growth-1	T cruzi growth-2	T cruzi growth-3	NIH3T3 tox	3T3 cytotox 2
COc1ccccc1NC(=O)N[C@H]1CC[C@@H](CCn2cc(-c3ccccc3OC)nn2)O[C@H]1CO	0	·	113*	69	41	-13	9
Cc1ccc(O)c(NC(=O)CN(C)S(=O)(=O)c2ccc(Cl)cc2)c1	0	·	·	·	·	·	·
COc1ccccc1-c1ccc2c(c1)O[C@H](CN(C)C(=O)c1ccccc1)[C@H](C)CN([C@H](C)CO)S2(=O)=O	0	-1	10	·	·	·	·
C[C@@H]1CN([C@H](C)CO)C(=O)c2cc(NS(=O)(=O)c3ccc(Cl)cc3)ccc2O[C@@H](C)CCCCO[C@@H]1CN(C)Cc1ccc(Cl)c(Cl)c1	·	-2	76	·	·	·	·
C[C@H](CO)N1C[C@H](C)[C@H](CN(C)CC2CCCCC2)OCCCC[C@H](C)Oc2ccc(NC(=O)Nc3ccc(F)cc3)cc2C1=O	5	0	115*	89	102*	118*	102*
